Laboratory results published in ChEMBL document CHEMBL4190338, “1-Benzyl-3-aryl-2-thiohydantoin Derivatives as New Anti-Trypanosoma brucei Agents: SAR and in Vivo Efficacy” (ACS Med Chem Lett, 2017).
In brackets after ≈: the same amount, converted by molar mass.

Tests used:
[1] = test system: Trypanosoma brucei brucei; experiment: Antitrypanosomal activity against Trypanosoma brucei brucei BF427 measured after 48 hrs by Alamar blue assay; format: functional, organism-based; settings: BF427, 48 h
Outline: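 Bloodstream T. brucei BF427 cultured in HMI-9 medium. Exposed to serial 3-fold compound dilutions in triplicate, read with Alamar Blue at 48 h. Pentamidine isethionate control in every assay.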

[2] = Cytotoxicity against human CRL8155 cells assessed as growth inhibition after 48 hrs by Alamar blue assay; format: cell-based
Outline: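 Serial 3-fold dilutions in quadruplicate, 48 h, AlamarBlue read-out. Inhibition relative to untreated cells after subtracting a 50 µM quinacrine background. EC50 by nonlinear regression.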

Mus musculus [3] = experiment: AUC in mouse at 50 mg/kg, po administered as single dose measured 24 hrs post dose by liquid chromatography/tandem mass spectrometric analysis; format: ADME, organism-based; settings: in vivo
Outline: (§1)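 Single oral dose of 50 mg/kg to mice in Phosal 53 MCT (60%)/PEG400 (30%)/ethanol (10%). Tail blood collected at 0.5, 1, 2, 4, 6, 8 and 24 h post dose and spotted onto DMPK cards. Punched dried blood spot disks extracted with acetonitrile, quantified by LC-MS/MS.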

[4] = Half life in mouse liver microsomes at 1.5 uM by liquid chromatography/tandem mass spectrometric analysis; format: ADME, microsome
Outline: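 Pooled mouse liver microsomes at 0.5 mg/ml with compound at 1.5 µM final, in duplicate. Quenched with acetonitrile at 0, 5, 10, 15, 30 and 60 min, analysed by LC-MS/MS. Testosterone and dextromethorphan run as controls.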

[5] = Ratio of drug level in mouse brain to plasma at 5 mg/kg, ip administered as single dose measured 1 hr post dose by liquid chromatography/tandem mass spectrometric analysis; format: ADME, organism-based
Outline: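 Single IP injection of 5 mg/kg in 5% DMSO/7% Tween80/3% EtOH in 0.9% saline. At 1 h, plasma and brains collected; brains homogenized in water. Vehicle-injected mice (n=3) supplied matrix for standard curves. LC-MS/MS quantitation, with brain levels corrected for 3% v/w residual blood.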

[6] = Protein binding in Swiss Webster mouse plasma at 2 uM after 8 hrs by microdialysis based liquid chromatography/tandem mass spectrometric analysis; format: ADME, cell-free
Outline: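 Compound at 2 µM in 50% pooled female Swiss Webster mouse plasma (lithium heparin) with 10X PBS, dialysed against blank 10X PBS in triplicate chambers of a microdialysis device. Incubation at 37 °C, 5% CO2 overnight or ≥8 h with shaking. Centrifuged 3000 rcf 15 min; supernatants concentrated, LC-MS/MS. Propranolol control.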

[7] = Solubility in phosphate buffered saline at pH 7.4 at 50 uM incubated overnight by liquid chromatography/tandem mass spectrometric analysis; format: physicochemical; settings: buffer, pH 7.4, 50 µM
Outline: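 Compound at 50 µM in 1X PBS adjusted to pH 7.4, shaken overnight at 37 °C, then centrifuged 13500 rpm for 15 min at room temperature. Duplicate supernatant aliquots analysed by LC-MS/MS.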

[8] = test system: Trypanosoma brucei rhodesiense; experiment: Antitrypanosomal activity against trypomastigote form of Trypanosoma brucei rhodesiense STIB900 infected in mouse assessed as cure rate at 50 mg/kg administered via oral gavage bid from day 2 to 5 post infection measured 3 times per week for first month and weekly up to 60 days by microscopic method relative to control; format: functional
Mus musculus [9] = experiment: Cmax in mouse at 50 mg/kg, po administered as single dose measured 24 hrs post dose by liquid chromatography/tandem mass spectrometric analysis; format: ADME, organism-based; parameters: dose 50 mg/kg, route oral; settings: in vivo; outline: as §1
Cytochrome P450 3A4 = Cytochrome P450 3A4 (Homo sapiens, UniProt P08684); experiment: Inhibition of CYP3A4 (unknown origin); format: ADME
Chain of Cytochrome P450 3A4 (P08684 whole entry): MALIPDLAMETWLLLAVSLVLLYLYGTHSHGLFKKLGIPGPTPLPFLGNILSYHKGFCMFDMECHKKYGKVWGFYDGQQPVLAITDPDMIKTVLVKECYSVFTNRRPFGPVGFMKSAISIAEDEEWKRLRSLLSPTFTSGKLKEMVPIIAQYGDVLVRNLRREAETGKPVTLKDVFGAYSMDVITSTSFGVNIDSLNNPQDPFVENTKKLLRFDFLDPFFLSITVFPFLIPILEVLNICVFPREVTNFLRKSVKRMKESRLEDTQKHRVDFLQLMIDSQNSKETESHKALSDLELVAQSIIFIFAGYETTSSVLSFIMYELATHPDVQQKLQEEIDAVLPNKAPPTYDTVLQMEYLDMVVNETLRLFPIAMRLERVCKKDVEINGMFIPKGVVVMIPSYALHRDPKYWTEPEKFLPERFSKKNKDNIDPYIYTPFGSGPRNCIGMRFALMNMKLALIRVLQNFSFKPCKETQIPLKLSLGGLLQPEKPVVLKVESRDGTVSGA

| SMILES | EC50 [1] | CC50 [2] | other results |
| --- | --- | --- | --- |
| COc1cccc(N2C(=O)CN(Cc3ccccc3)C2=S)c1 | > 10 µM |  |  |
| COc1ccc(N2C(=O)CN(Cc3ccccc3)C2=S)cc1Cl | 0.346 µM |  |  |
| COc1ccc(N2C(=O)CN(Cc3ccc(F)cc3)C2=S)cc1OC | 0.049 µM | > 50 µM |  |
| CC(=O)c1ccc(N2C(=O)CN(Cc3ccccc3)C2=S)cc1 | > 10 µM |  |  |
| COc1ccc(N2C(=O)CN(Cc3ccc(Cl)cc3)C2=S)cc1Cl | 0.853 µM |  |  |
| CN(C)c1ccc(N2C(=O)CN(Cc3ccccc3)C2=S)cc1 | 1.5 µM |  |  |
| O=C1CN(Cc2ccccc2)C(=S)N1c1ccc(Cl)cc1 | > 10 µM |  |  |
| O=C1CN(Cc2ccccc2)C(=S)N1c1ccc(Cl)c(C(F)(F)F)c1 | > 10 µM |  |  |
| COc1ccc(N2C(=O)CN(Cc3ccc(F)c(C#N)c3)C2=S)cc1Cl | > 20 µM |  |  |
| COc1ccc(N2C(=O)CN(Cc3ccccc3)C2=S)cc1N(C)C | 0.431 µM |  |  |
| O=C1CN(Cc2ccc(F)cc2)C(=S)N1c1ccc(N2CCCC2)c(Cl)c1 | 0.027 µM | > 50 µM |  |
| O=C1CN(Cc2ccccc2)C(=S)N1c1ccccc1 | > 10 µM |  |  |
| CN(C)c1ccc(N2C(=O)CN(Cc3ccc(F)cc3C(F)(F)F)C2=S)cc1Cl | 0.022 µM | > 50 µM |  |
| COc1ccc(N2C(=O)CN(Cc3ccccc3)C2=S)c(OC)c1 | 0.637 µM |  |  |
| COc1ccc(N2C(=O)CN(Cc3cccc(F)c3)C2=S)cc1Cl | 0.968 µM |  |  |
| O=C1CN(Cc2ccccc2)C(=S)N1c1ccc(O)cc1 | > 10 µM |  |  |
| COc1ccc(N2C(=O)CN(Cc3ccc(F)cc3)C2=S)cc1Cl | 0.052 µM |  |  |
| O=C1CN(Cc2ccc(F)cc2Cl)C(=S)N1c1ccc(N2CCCC2)c(Cl)c1 | 0.009 µM | > 50 µM |  |
| O=C1CN(Cc2ccccc2)C(=S)N1c1ccccc1Cl | > 20 µM |  |  |
| COc1cc(N2C(=O)CN(Cc3ccc(F)cc3Cl)C2=S)ccc1N(C)C | 0.0019 to 0.002 µM | > 50 µM | IC50 (Cytochrome P450 3A4): 7.76 µM; AUC (Mus musculus [3]): 750 µmol·min/L; BPR [5]: 1.68; PPB [6]: 96.3%; solubility [7]: 4.1 µM (≈ 1.67 µg/mL); Activity [8]: 100%; Cmax (Mus musculus [9]): 2.5 µM |
| COc1cc(N2C(=O)CN(Cc3ccccc3)C2=S)cc(OC)c1OC | > 10 µM |  |  |

| SMILES | EC50 [1] | CC50 [2] | other results |
| --- | --- | --- | --- |
| O=C1CN(Cc2ccccc2)C(=S)N1c1ccc(F)c(Cl)c1 | > 10 µM |  |  |
| O=C1CN(Cc2ccccc2)C(=S)N1c1cc(C(F)(F)F)cc(C(F)(F)F)c1 | > 10 µM |  |  |
| COc1ccc(CN2CC(=O)N(c3ccc(OC)c(Cl)c3)C2=S)cc1 | > 20 µM |  |  |
| COc1ccc(N2C(=O)CN(Cc3ccccc3)C2=S)cc1 | > 10 µM |  |  |
| COC(=O)c1ccc(CN2CC(=O)N(c3ccc(OC)c(Cl)c3)C2=S)cc1 | > 20 µM |  |  |
| COc1ccc(N2C(=O)CN(Cc3cccnc3)C2=S)cc1Cl | 3 µM |  |  |
| O=C(O)c1ccc(N2C(=O)CN(Cc3ccccc3)C2=S)cc1 | > 10 µM |  |  |
| COc1ccc(N2C(=O)CN(Cc3ccc(C)cc3)C2=S)cc1Cl | 1.55 µM |  |  |
| COc1ccc(N2C(=O)CN(Cc3ccccc3)C2=S)cc1OC | 0.161 µM |  |  |
| CC(C)c1ccc(N2C(=O)CN(Cc3ccccc3)C2=S)cc1 | > 10 µM |  |  |
| O=C1CN(Cc2ccccc2)C(=S)N1c1cc(Cl)ccc1F | > 10 µM |  |  |
| O=C1CN(Cc2ccccc2)C(=S)N1c1ccc(F)cc1 | > 10 µM |  |  |
| COc1ccc(Cl)cc1N1C(=O)CN(Cc2ccccc2)C1=S | > 10 µM |  |  |
| COc1ccc(N2C(=O)CN(Cc3ccc(C(F)(F)F)cc3)C2=S)cc1Cl | > 20 µM |  |  |
| O=C1CN(Cc2ccccc2)C(=S)N1c1cccc(Cl)c1 | > 20 µM |  |  |
| COc1ccc(N2C(=O)CN(Cc3ccc(C#N)cc3)C2=S)cc1Cl | 17.8 µM |  |  |
| COc1cc(N2C(=O)CN(Cc3ccccc3)C2=S)ccc1N(C)C | 0.013 µM |  |  |
| N=C(N)c1ccc(OCCCCCOc2ccc(C(=N)N)cc2)cc1 | 0.00115 µM |  |  |
| CC(C)NCC(O)COc1cccc2ccccc12 (centres undefined) [PROPRANOLOL] |  |  | PPB [6]: 91.7% |
| CCN(CC)CCCC(C)Nc1c2ccc(Cl)cc2nc2ccc(OC)cc12 (centres undefined) [QUINACRINE] |  | 2.34 µM |  |

The next lines start with results.

| EC50 [1] | SMILES | CC50 [2] | other results |
| --- | --- | --- | --- |
| 0.125 µM | CN(C)c1ccc(N2C(=O)CN(Cc3ccccc3)C2=S)cc1F |  |  |
| 0.028 µM | COc1cc(N2C(=O)CN(Cc3ccc(F)c(F)c3)C2=S)ccc1N(C)C | > 50 µM |  |
| 0.011 µM | COc1cc(F)ccc1CN1CC(=O)N(c2ccc(N(C)C)c(OC)c2)C1=S | 39.6 µM |  |
| 0.01 µM | O=C1CN(Cc2ccc(F)cc2F)C(=S)N1c1ccc(N2CCCC2)c(Cl)c1 | > 50 µM |  |
| 0.013 µM | CN(C)c1ccc(N2C(=O)CN(Cc3ccc(F)c(F)c3)C2=S)cc1Cl | > 50 µM |  |
| 0.003 to 0.0032 µM | CN(C)c1ccc(N2C(=O)CN(Cc3ccc(F)cc3)C2=S)cc1Cl | 39 µM | AUC (Mus musculus [3]): 1376 µmol·min/L; t1/2 [4]: 15 min; BPR [5]: 0.74; PPB [6]: 88.8%; solubility [7]: 2.1 µM (≈ 0.794 µg/mL); Activity [8]: 100%; Cmax (Mus musculus [9]): 2.1 µM |
| 0.028 µM | COc1cc(N2C(=O)CN(Cc3ccc(F)cc3C(F)(F)F)C2=S)ccc1N(C)C | > 50 µM |  |
| 0.015 µM | CN(C)c1ccc(N2C(=O)CN(Cc3ccc(F)cc3Cl)C2=S)cc1F | > 50 µM |  |
| 0.044 µM | COc1cc(N2C(=O)CN(Cc3ccc(F)cc3[N+](=O)[O-])C2=S)ccc1N(C)C | > 50 µM |  |
| 0.555 µM | COc1ccc(N2C(=O)CN(Cc3ccc(F)cc3[N+](=O)[O-])C2=S)cc1OC | > 50 µM |  |
| 0.011 µM | COc1cc(F)ccc1CN1CC(=O)N(c2ccc(N(C)C)c(Cl)c2)C1=S | 12.6 µM |  |
| 0.313 µM | COc1ccc(N2C(=O)CN(Cc3ccc(F)c(F)c3)C2=S)cc1Cl |  |  |
| 0.063 µM | COc1ccc(N2C(=O)CN(Cc3ccc(F)cc3F)C2=S)cc1Cl |  |  |
| 0.028 µM | CN(C)c1ccc(N2C(=O)CN(Cc3ccc(F)cc3F)C2=S)cc1F | > 50 µM |  |
| 0.924 µM | COc1ccc(N2C(=O)CN(Cc3ccc(F)cc3C(F)(F)F)C2=S)cc1Cl |  |  |
| 0.033 µM | COc1ccc(N2C(=O)CN(Cc3ccc(F)cc3F)C2=S)cc1OC | > 50 µM |  |
| 0.35 µM | COc1ccc(N2C(=O)CN(Cc3ccc(F)cc3[N+](=O)[O-])C2=S)cc1Cl |  |  |
| 0.002 µM | CN(C)c1ccc(N2C(=O)CN(Cc3ccc(F)cc3Cl)C2=S)cc1Cl | > 50 µM |  |
| 0.115 µM | COc1ccc(N2C(=O)CN(Cc3ccc(F)c(F)c3)C2=S)cc1OC | > 50 µM |  |
| 0.019 µM | CN(C)c1ccc(N2C(=O)CN(Cc3ccc(F)cc3[N+](=O)[O-])C2=S)cc1Cl | > 50 µM |  |
| 0.016 µM | CN(C)c1ccc(N2C(=O)CN(Cc3ccccc3)C2=S)cc1Cl |  |  |
| 0.014 µM | COc1ccc(N2C(=O)CN(Cc3ccc(F)cc3Cl)C2=S)cc1OC | 36.8 µM |  |
| 0.006 µM | COc1cc(N2C(=O)CN(Cc3ccc(F)cc3F)C2=S)ccc1N(C)C | > 50 µM |  |
| 0.007 µM | COc1cc(N2C(=O)CN(Cc3ccc(F)cc3)C2=S)ccc1N(C)C | > 50 µM |  |
| 0.004 µM | CN(C)c1ccc(N2C(=O)CN(Cc3ccc(F)cc3F)C2=S)cc1Cl | > 50 µM |  |
| 0.107 µM | COc1cc(F)ccc1CN1CC(=O)N(c2ccc(OC)c(OC)c2)C1=S | > 50 µM |  |
| 0.191 µM | COc1ccc(N2C(=O)CN(Cc3ccc(F)cc3OC)C2=S)cc1Cl |  |  |
| 0.037 µM | COc1ccc(N2C(=O)CN(Cc3ccc(F)cc3C(F)(F)F)C2=S)cc1OC | > 50 µM |  |
